SIAE inh – inhibitors of human sialic acid acetylesterase SIAE | SIAE FP-Rh probe binding, fluorescence polarization | inhibition, % at 9.66 µM | hit rate 0.69% among 370,000;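 active = inhibition above a cutoff: mean of compounds within the control limits plus 3 SD of those, cut at about 17% in these data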
Target sequence (Q9HAT2 whole entry, looked up): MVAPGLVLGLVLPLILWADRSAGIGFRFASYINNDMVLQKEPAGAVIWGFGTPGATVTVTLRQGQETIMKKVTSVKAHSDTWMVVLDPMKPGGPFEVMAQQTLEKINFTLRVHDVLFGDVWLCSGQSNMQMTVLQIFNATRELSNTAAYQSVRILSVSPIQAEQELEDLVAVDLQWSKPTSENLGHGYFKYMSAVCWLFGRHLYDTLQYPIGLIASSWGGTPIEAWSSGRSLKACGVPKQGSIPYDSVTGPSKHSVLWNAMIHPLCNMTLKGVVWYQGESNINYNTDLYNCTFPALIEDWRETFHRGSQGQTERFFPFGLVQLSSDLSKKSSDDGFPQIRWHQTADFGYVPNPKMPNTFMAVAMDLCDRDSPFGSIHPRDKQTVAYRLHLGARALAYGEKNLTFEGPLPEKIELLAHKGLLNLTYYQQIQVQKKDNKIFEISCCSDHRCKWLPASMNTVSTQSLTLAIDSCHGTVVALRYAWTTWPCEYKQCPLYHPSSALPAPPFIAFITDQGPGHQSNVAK
PRMT1 inh – blocks human protein arginine methyltransferase 1; Q99873; recombinant PRMT1, activity-based probe fluorescence polarization; hit rate 1.3% among 370,000; AID 652257; inhibition, % at 2.79 µM;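 active = inhibition above about 21% made by adding two undisclosed values, limit read from the data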
ABHD4 inh – inhibitors of mouse ABHD4; Q8VD66; purified mABHD4, FP-Rh probe fluorescence polarization; inhibition, % at 8.92 µM; hit rate 0.54% among 370,000;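 active = inhibition exceeding the mean over every tested compound plus 3 SD, cut at about 30% in these data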
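Test system: mABHD4 protein; Read-out basis: % inhibition; Incubation: 45 min + 60 min at 25 °C; Repeats: single replicate; Technique: fluorescence polarization with parallel and perpendicular emission, 525/598 nm; Compound: 8.92 µM, single dose; Benchmarks: full inhibition S159A mutant plus DMSO, zero as sample-well median.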
TCR CD3 inh – human TCR-CD3 binding inhibition | hit rate 0.37% among 360,000 | inhibition, % at 9.4 µM | TAMRA-labeled TCR probe fluorescence, biochemical; in the data active = inhibition above about 19%;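 note: recombinant mutant TCR 2C K166C tagged with TAMRA read by polarization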
HTRA1 inhibitor – blocks human HTRA1 serine peptidase | Q92743 | recombinant HTRA1, FP-rhodamine activity-based probe, fluorescence polarization | hit rate 0.5% among 340,000 | inhibition, % at 5.96 µM | AID 504803; in the data active = inhibition above about 36%
PRMT1 inh conf – PRMT1 (human) inhibition, FP confirmation | shares compounds with PRMT1 inh | recombinant His-PRMT1, activity-based probe fluorescence polarization | inhibition, % at 2.79 µM | hit rate 42% among 3,300;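 active = mean inhibition across replicates above the hit cutoff derived for the earlier primary screen, cut at about 22% in these data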
Large screens that a line does not name were inactive (follow-up assays come after a bar, where shown). A selection: hits, their analogues and other compounds. The true share with any hit is near 2.7%.

CCOC(=O)C1=C(C)N=c2s/c(=C/c3ccccc3)c(=O)n2C1c1ccc(OC)c(OC)c1 (stereo not given)	none
O=[N+]([O-])c1cc2c(cc1/C=N/NS(=O)(=O)c1ccc(Br)cc1)OCO2	PRMT1 inh 34.2 (no result: HTRA1 inhibitor) | PRMT1 inh conf inactive
COc1ccc(N2CSC3=C(C#N)C(c4cccc(OC)c4OC)CC(=O)N3C2)cc1 (stereo not given)	PRMT1 inh 41.2 | PRMT1 inh conf 68.1
COc1cc(Cl)c(S(=O)(=O)N2CCCC2)cc1Cl	none
COc1ccccc1NC(=O)/C(C#N)=C/C=C/c1ccco1	PRMT1 inh 28.4 | PRMT1 inh conf inactive
Cc1ccc(CS(=O)(=O)Cc2ccc(C(=O)NCc3ccccn3)o2)cc1	PRMT1 inh 33.7 | PRMT1 inh conf inactive
COc1ccc(OC)c(CNC(=O)C(C)n2nc(C)c3c(C)n(-c4ccccc4)nc3c2=O)c1 (stereo not given)	none
O=C(c1ccccc1)c1ccc(O)cc1O	PRMT1 inh 72.6 | PRMT1 inh conf 42.3
O=C1C(Cl)=C(NCCc2ccccc2)C(=O)c2ccccc21	PRMT1 inh 65.8 | PRMT1 inh conf 96.4
Nc1ccc(F)c(CN2CCN(c3ncc(Cc4ccccc4)cn3)CC2)c1	none (no result: HTRA1 inhibitor)
CC(C)c1nnc(SCC(=O)NCCC2=CCCCC2)n1N	PRMT1 inh 34.4 | PRMT1 inh conf 39.2
COc1c(O)cccc1[C@H](O)C1CCN(CCc2ccc(F)cc2)CC1	PRMT1 inh 28.8 | PRMT1 inh conf inactive
CC(=O)Nc1ccc(SC[C@H](Cc2ccccc2)N2CC[C@@H](C(C)(C)C)CCC2=O)cc1	PRMT1 inh 51.5 | PRMT1 inh conf 39.4
S=C(N/N=C/c1ccco1)NC1CC2CCC1C2 (stereo not given)	PRMT1 inh 26.7 | PRMT1 inh conf inactive
COc1ccc(C2CC(=O)N3CN(c4ccc(C)c(Cl)c4)CSC3=C2C#N)cc1 (stereo not given)	PRMT1 inh 44.0 | PRMT1 inh conf 59.1
CC(COc1ccc(OC(F)(F)F)cc1)CN1CCC(C(O)(c2ccccc2)c2ccccc2)CC1 (stereo not given)	none (no result: TCR CD3 inh, HTRA1 inhibitor)
O=C(c1ccc(O)cc1)c1ccc(O)cc1O	none
CCOC(=O)[C@H]1[C@H]2COc3ccccc3[C@@H]2N2C(=O)CN(Cc3ccc(C)cc3)C(=O)[C@@]12C	PRMT1 inh 50.2 | PRMT1 inh conf inactive
CCN(CC)Cc1cc(O)c(CN(CC)CC)cc1O	PRMT1 inh 30.3 | PRMT1 inh conf 76.4
CCOC(=O)CNc1nnc(SCC(=O)OCC)[nH]c1=O	PRMT1 inh 59 | PRMT1 inh conf 54
C[C@H]1Cn2nncc2Cn2c3ccccc3c(=O)n21	none (no result: TCR CD3 inh, HTRA1 inhibitor)
CC(C)CCN1C(=O)c2ccccc2C1c1nnnn1C(C)C (stereo not given)	none (no result: HTRA1 inhibitor)
CCOC(=O)c1ccc(/[N+]([O-])=C/c2ccccc2)cc1	PRMT1 inh 24.8 | PRMT1 inh conf inactive
CC1(C2CC2)NC(=O)N(CC(=O)NCc2ccc(Cl)cc2Cl)C1=O (stereo not given)	none
CCOC(=O)c1c(C)nc(SCC(N)=O)c(C#N)c1-c1ccccc1	PRMT1 inh 34.8 | PRMT1 inh conf inactive
Cc1cc(S(=O)(=O)c2ccc(Cl)cc2)nc(S(=O)(=O)c2ccc(Cl)cc2)c1C#N	PRMT1 inh 60.5 | PRMT1 inh conf 47.6
Cc1ccc2oc(C(=O)Nc3ccc(S(=O)(=O)Nc4onc(C)c4C)cc3)c(C)c2c1	none
Brc1ccc(-c2csc3[n+]2CCCCC3)cc1	PRMT1 inh 27.8 | PRMT1 inh conf inactive
COc1cc(NC(=O)C2CCCN(S(=O)(=O)c3ccc(C)c(C)c3)C2)cc(OC)c1 (stereo not given)	none (no result: TCR CD3 inh, HTRA1 inhibitor)
O=C(COC(=O)c1cc(S(=O)(=O)N2CCCC2)ccc1O)Nc1ccc(S(=O)(=O)N2CCOCC2)cc1	none
COc1ccc(CC(=O)NCc2ccc3c(c2)cc(C)n3C)cc1OC	none
CCOc1ccc(C2=CC(=O)C[C@H](c3ccc(OC)cc3)C2)cc1	none
COc1ccc(Cl)cc1N1C(=O)/C(=C\c2sccc2C)N=C1SCC(=O)NC1CC1	none
O=C(NCCC(=O)N(CCc1ccccc1)Cc1ccccc1)c1ccc([N+](=O)[O-])cc1	none
Oc1c(CN2CCOCC2)cc(CN2CCOCC2)c(O)c1CN1CCOCC1	PRMT1 inh 72 | PRMT1 inh conf 77
CCCCCCOc1ccc(N2C(=O)CC(NCCc3ccc(S(N)(=O)=O)cc3)C2=O)cc1 (stereo not given)	PRMT1 inh 42 | PRMT1 inh conf inactive
COc1cc(/C=C2\S/C(=N/S(=O)(=O)c3ccccc3)NC2=O)c([N+](=O)[O-])cc1OC	PRMT1 inh 29.8 | PRMT1 inh conf inactive
FC(F)(F)c1ccccc1Cc1c(-c2ccco2)nc2c3ccccc3ccn12	PRMT1 inh 32.1 (no result: HTRA1 inhibitor) | PRMT1 inh conf 23.4
Cc1ccc(N2CC(C(=O)Nc3cccnc3)CC2=O)cc1Cl (stereo not given)	none
O=CN(/C=C1\Sc2ccccc2C1=O)Cc1ccccc1	PRMT1 inh 56.0 | PRMT1 inh conf inactive
CC1(C)SCC(C(=O)O)N1C=O (stereo not given)	PRMT1 inh 25.8 | PRMT1 inh conf inactive
O=C(CC(Nc1ccc(F)cc1)C(=O)O)c1ccccc1 (stereo not given)	none
COc1ccc2c(c1)-c1ccccc1S(=O)(=O)N(C)C2	PRMT1 inh 29.9 | PRMT1 inh conf inactive
COc1ccc(C2c3cc(OC)c(OC)cc3CCN2C2CC(=O)N(c3ccccc3)C2=O)cc1OC (stereo not given)	PRMT1 inh 41.5 | PRMT1 inh conf inactive
Cc1ccc(-n2c(O)c(C=Nc3ccccc3-c3n[nH]c(=S)[nH]c3=O)c3ccccc3c2=O)c(C)c1	none
CCOC(=O)C1=C(C)N=c2s/c(=C/c3ccc(OCC(=O)O)c(OC)c3)c(=O)n2C1c1ccc(Cl)cc1 (stereo not given)	PRMT1 inh 34.2 | PRMT1 inh conf 22.2
Cc1ccc(NS(=O)(=O)c2cc(NC(=O)c3ccc4c(c3)NC(=O)CS4)ccc2C)c(C)c1	PRMT1 inh 34 | PRMT1 inh conf 23
Cc1ccc(/C=C2\Sc3ccccc3C2=O)s1	none
CCN(CC)S(=O)(=O)c1ccc(OC)c(NC(=O)OCc2ccccc2)c1	none
Cc1ccc2nc(-c3ccco3)c(Cc3ccccc3C(F)(F)F)n2c1	PRMT1 inh 33.4 (no result: HTRA1 inhibitor) | PRMT1 inh conf inactive
O=C(Nc1ccccn1)c1ccc(Cl)c(S(=O)(=O)N2CCc3ccccc32)c1	none
CCC(C)NC(=O)c1ccc(Cl)c(S(=O)(=O)Nc2ccccc2N2CCOCC2)c1 (stereo not given)	none
O=C1CSC(=NC(=O)c2ccccc2)N1	PRMT1 inh 77.6 | PRMT1 inh conf inactive
O=C(NC1CC1)c1cc(-c2ccco2)nc2ccccc12	none (no result: SIAE inh, PRMT1 inh, ABHD4 inh, TCR CD3 inh)
Cc1cccc(NC(=S)NC(=O)/C=C/c2ccco2)c1	PRMT1 inh 35 | PRMT1 inh conf inactive
CC(C)NC(=O)c1sc(=S)n2c1[nH]c(=O)c1ccc(C(=O)NCCc3ccc(Cl)cc3)cc12	none

Bioassay records deposited in PubChem by The Scripps Research Institute Molecular Screening Center.
